Test results taken from ChEMBL document CHEMBL3596173, “Structural Requirements for CNS Active Opioid Glycopeptides” (J Med Chem, 2015).
Starred links: 1 amine or outer side, 2 acyl side, 3 side chain; linkers in the order of their positions; H or OH if unused. Positions of bridges follow the written chain, without caps; N, C: chain ends. Non-standard residues stand in square brackets, D forms with d. Residues, ends and D or L forms follow the SMILES beside them. *: point of attachment. X1 = OC[C@H]1O[C@@H](O[C@H]2[C@H](O)[C@@H](O)[C@H](*)O[C@@H]2CO)[C@H](O)[C@@H](O)[C@@H]1O; βGlc = OC[C@H]1O[C@@H](*)[C@H](O)[C@@H](O)[C@@H]1O; dPen = CC(C)(S)[C@@H](N)C(=O)O; CH2CH2 = C(C[*:2])[*:1]; Aib = CC(C)(N)C(=O)O; Ava = NCCCCC(=O)O; GABA = NCCCC(=O)O

Key:
Mu-type opioid receptor = Mu-type opioid receptor (Homo sapiens, UniProt P35372); experiment: Displacement of [3H]-DAMGO from human mu opioid receptor expressed in CHO cells after 60 mins by scintillation counting analysis; assay type: cell-based
Method in brief: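 Membranes from CHO cells stably expressing human μ receptor were incubated with 0.25 nM (final) [3H]DAMGO in 50 mM Tris-HCl pH 7.5 for 60 min at 25 °C. Bound radioligand was separated by glass-fiber filtration with cold buffer washes and counted by scintillation. IC50 came from a least-squares log-probit fit, and Ki from IC50/(1+S).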

[1] = target: T1, Delta-type opioid receptor (Homo sapiens, UniProt P41143); experiment: Displacement of [3H]-naltrindole from human delta opioid receptor expressed in CHO cells at 10 uM after 3 hrs by scintillation counting analysis relative to control; assay type: cell-based
[2] = target: T2, Kappa-type opioid receptor (Homo sapiens, UniProt P41145); experiment: Displacement of [3H]-U69593 from human kappa opioid receptor expressed in CHO cells at 10 uM after 60 mins by scintillation counting analysis […]; assay type: cell-based
[3] = target: T1, Delta-type opioid receptor; experiment: Displacement of [3H]-naltrindole from human delta opioid receptor expressed in CHO cells after 3 hrs by scintillation counting analysis; assay type: cell-based
Method in brief: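 Binding used CHO-cell membranes bearing human δ receptor and 0.2 nM (final) [3H]naltrindole, incubated 3 h at 25 °C in 50 mM Tris-HCl pH 7.5. Nonspecific binding was defined with 100 μM naloxone. Samples were glass-fiber filtered, washed with cold buffer and scintillation counted. IC50 came from a log-probit least-squares fit and was converted to Ki as IC50/(1+S).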

[4] = target: T2, Kappa-type opioid receptor; experiment: Displacement of [3H]-U69593 from human kappa opioid receptor expressed in CHO cells after 60 mins by scintillation counting analysis; assay type: cell-based
Method in brief: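 Human κ receptor stably expressed in CHO cells was used as a membrane prep. It was incubated with 1 nM (final) [3H]U69,593 for 60 min at 25 °C in 50 mM Tris-HCl pH 7.5, with 10 μM naloxone defining nonspecific binding. Samples were filtered through glass-fiber filters presoaked ≥30 min in 0.1% polyethylenimine, washed cold and scintillation counted. Ki was derived from a log-probit IC50 via IC50/(1+S).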

Mus musculus [5] = experiment: Antinociceptive activity in icv dosed ICR mouse by 55 degC warm water tail-flick test; assay type: functional
Mus musculus [6] = experiment: Antinociceptive activity in iv dosed ICR mouse by 55 degC warm water tail-flick test; assay type: functional
[7] = target: T1, Delta-type opioid receptor; experiment: Binding affinity to delta opioid receptor (unknown origin)
Method in brief: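 Membranes from CHO cells stably expressing the human δ-opioid receptor. Incubated 3 h at 25 °C with 0.2 nM [3H]naltrindole in 50 mM Tris-HCl, pH 7.5. Nonspecific binding with 100 μM naloxone. Glass-fibre filtration, cold-buffer washes, scintillation counting. IC50 from log-probit least-squares fit, converted to Ki.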

[8] = target: T2, Kappa-type opioid receptor; experiment: Binding affinity to kappa opioid receptor (unknown origin)
Method in brief: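 CHO cell membranes stably expressing the human κ-opioid receptor. Incubated with 1 nM [3H]U69,593 for 60 min at 25 °C in 50 mM Tris-HCl, pH 7.5. Naloxone 10 μM defined nonspecific binding. Filters presoaked at least 30 min in 0.1% polyethylenimine, then washed and counted. Ki calculated from IC50 (log-probit fit).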

Mus musculus [9] = experiment: Antinociceptive activity in icv dosed CD-1 mouse by 55 degC warm water tail-flick test; assay type: functional
Method in brief: (§1)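 Male CD-1 mice (27−30 g), 8−10 per group. Compound in distilled water, given icv under light ether anaesthesia, 2 mm caudal and 2 mm lateral from bregma. 55 °C warm-water tail-flick: baseline latency taken first, and mice not responding within 5 s excluded. Retested at various times after dosing. %Antinociception = 100(test − control latency)/(10 − control latency). A50 doses derived.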

Mus musculus [10] = experiment: Antinociceptive activity in iv dosed CD-1 mouse by 55 degC warm water tail-flick test; assay type: functional
Method in brief: (§2)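 Male CD-1 mice (27−30 g), 8−10 per group. Compound in 0.9% saline, injected into the tail vein at 0.1 mL/10 g after the vein was dilated in 40 °C water. Tail immersion in 55 °C water, with baseline latency first and 5 s non-responders excluded. Tested at intervals post-dose. %Antinociception = 100(test − control latency)/(10 − control latency). A50 values obtained.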

Mus musculus [11] = experiment: Antinociceptive activity in icv dosed CD-1 mouse assessed as time required to show maximum activity by 55 degC warm water tail-flick test; assay type: functional; method in brief: as §1
Mus musculus [12] = experiment: Antinociceptive activity in iv dosed CD-1 mouse assessed as time required to show maximum activity by 55 degC warm water tail-flick test; assay type: functional; method in brief: as §2
Mus musculus [13] = experiment: Antinociceptive activity in iv dosed CD-1 mouse assessed as time duration of activity by 55 degC warm water tail-flick test; assay type: functional; method in brief: as §2
Mus musculus [14] = experiment: Antinociceptive activity in icv dosed CD-1 mouse assessed as time duration of activity by 55 degC warm water tail-flick test; assay type: functional; method in brief: as §1

T1 sequence (P41143 whole entry): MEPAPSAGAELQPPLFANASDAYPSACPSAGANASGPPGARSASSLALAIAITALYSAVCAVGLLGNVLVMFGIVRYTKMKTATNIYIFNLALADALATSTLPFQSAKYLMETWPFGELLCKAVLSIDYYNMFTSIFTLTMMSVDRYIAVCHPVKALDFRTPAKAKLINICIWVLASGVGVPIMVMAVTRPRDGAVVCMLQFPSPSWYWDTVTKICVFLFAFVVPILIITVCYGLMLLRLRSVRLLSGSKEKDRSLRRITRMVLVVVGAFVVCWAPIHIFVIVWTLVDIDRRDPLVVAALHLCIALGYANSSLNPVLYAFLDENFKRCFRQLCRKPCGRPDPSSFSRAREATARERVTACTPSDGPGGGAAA
Sequence of Mu-type opioid receptor (P35372 whole entry): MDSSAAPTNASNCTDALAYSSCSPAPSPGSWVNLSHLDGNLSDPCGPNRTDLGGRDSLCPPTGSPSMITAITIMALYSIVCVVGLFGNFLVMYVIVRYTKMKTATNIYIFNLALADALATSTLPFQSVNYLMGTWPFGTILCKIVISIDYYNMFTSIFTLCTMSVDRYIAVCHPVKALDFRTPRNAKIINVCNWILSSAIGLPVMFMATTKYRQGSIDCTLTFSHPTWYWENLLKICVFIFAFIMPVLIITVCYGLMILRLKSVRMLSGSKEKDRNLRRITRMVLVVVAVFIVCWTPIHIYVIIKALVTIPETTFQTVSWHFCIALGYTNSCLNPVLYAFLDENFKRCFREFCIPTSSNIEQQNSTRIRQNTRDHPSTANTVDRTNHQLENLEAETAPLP
T2 sequence (P41145 whole entry): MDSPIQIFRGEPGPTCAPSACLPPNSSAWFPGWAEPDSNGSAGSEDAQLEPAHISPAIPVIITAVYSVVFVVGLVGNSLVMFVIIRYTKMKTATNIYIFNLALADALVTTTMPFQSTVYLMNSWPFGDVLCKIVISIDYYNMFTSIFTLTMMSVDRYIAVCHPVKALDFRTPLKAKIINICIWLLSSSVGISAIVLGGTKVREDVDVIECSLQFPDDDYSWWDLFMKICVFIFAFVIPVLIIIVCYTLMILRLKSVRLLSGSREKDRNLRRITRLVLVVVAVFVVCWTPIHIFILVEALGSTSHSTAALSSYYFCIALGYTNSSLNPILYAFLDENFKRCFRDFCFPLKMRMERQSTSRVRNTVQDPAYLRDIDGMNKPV

SMILES | Ki (Mu-type opioid receptor) [nM] | Ki [3] [nM] | Ki [4] [nM] | A50 (Mus musculus [9]) [nmol] | A50 (Mus musculus [10]) [µmol/kg] | further results
CC(C)C[C@H](NC(=O)[C@H](CO[C@@H]1O[C@H](CO)[C@@H](O)[C@H](O)[C@H]1O)NC(=O)[C@H](CCCCN)NC(=O)[C@H](CC(C)C)NC(=O)[C@H](C)NC(=O)[C@H](CC(N)=O)NC(=O)[C@H](CC(N)=O)NC(=O)C(C)(C)NC(=O)[C@H](CC(C)C)NC(=O)[C@H](CC(N)=O)NC(=O)CNC(=O)CNC(=O)[C@H](Cc1ccccc1)N(C)C(=O)CNC(=O)[C@@H](C)NC(=O)[C@@H](N)Cc1ccc(O)cc1)C(N)=O | 120 |  |  |  |  | Activity [1]: 0%; Activity [2]: 16%
CC(C)C[C@H](NC(=O)[C@H](Cc1ccccc1)NC(=O)CNC(=O)[C@@H](NC(=O)[C@@H](N)Cc1ccc(O)cc1)[C@@H](C)O)C(=O)N[C@@H](CO[C@@H]1O[C@H](CO)[C@@H](O[C@@H]2O[C@H](CO)[C@@H](O)[C@H](O)[C@H]2O)[C@H](O)[C@H]1O)C(N)=O (H-YTGFLS(X1)-NH2) | 5 | 9.2 | 42 |  |  | A50 (Mus musculus [5]): 0.018 nmol; A50 (Mus musculus [6]): 4.07 µmol/kg
CC1(C)SCCSC[C@@H](NC(=O)[C@@H](N)Cc2ccc(O)cc2)C(=O)N[C@@H](Cc2ccccc2)C(=O)N[C@H]1C(N)=O (H-Y[dC]F[dPen]-NH2; linker 2-4 via CH2CH2) |  |  |  |  |  | Ki [7]: 24.8 nM; Ki [8]: 2000 nM
CC(C)C[C@H](NC(=O)[C@H](CO[C@@H]1O[C@H](CO)[C@@H](O)[C@H](O)[C@H]1O)NC(=O)[C@H](CCCCN)NC(=O)[C@H](CC(C)C)NC(=O)[C@H](C)NC(=O)[C@H](CCC(=O)O)NC(=O)[C@H](CCC(=O)O)NC(=O)C(C)(C)NC(=O)[C@H](CC(C)C)NC(=O)[C@H](CC(N)=O)NC(=O)CNC(=O)CNC(=O)[C@H](Cc1ccccc1)N(C)C(=O)CNC(=O)[C@@H](C)NC(=O)[C@@H](N)Cc1ccc(O)cc1)C(N)=O |  |  |  |  |  | Activity [1]: 0%; Activity [2]: 0%
CC(C)C[C@H](NC(=O)[C@H](CO[C@@H]1O[C@H](CO)[C@@H](O)[C@H](O)[C@H]1O)NC(=O)CCCNC(=O)[C@H](CC(C)C)NC(=O)[C@H](Cc1ccccc1)NC(=O)CNC(=O)[C@@H](NC(=O)[C@@H](N)Cc1ccc(O)cc1)[C@@H](C)O)C(N)=O (H-YTGFL[GABA]S(βGlc)L-NH2) | 6.6 | 15 | 71 | 0.06 | 2.54 | 
CC(C)C[C@H](NC(=O)[C@H](CO)NC(=O)CCCNC(=O)[C@H](CC(C)C)NC(=O)[C@H](Cc1ccccc1)NC(=O)CNC(=O)[C@@H](NC(=O)[C@@H](N)Cc1ccc(O)cc1)[C@@H](C)O)C(N)=O (H-YTGFL[GABA]SL-NH2) | 3.8 | 6.6 | 39 | 0.06 | >11.3 | 
CC(C)C[C@H](NC(=O)[C@H](CO[C@@H]1O[C@H](CO)[C@@H](O)[C@H](O)[C@H]1O)NC(=O)[C@H](CCCCN)NC(=O)[C@H](CC(C)C)NC(=O)[C@H](C)NC(=O)[C@H](CCCCN)NC(=O)[C@H](CCC(=O)O)NC(=O)C(C)(C)NC(=O)[C@H](CC(C)C)NC(=O)[C@H](CC(N)=O)NC(=O)CCCCNC(=O)[C@H](CC(C)C)NC(=O)[C@H](Cc1ccccc1)NC(=O)CNC(=O)[C@@H](NC(=O)[C@@H](N)Cc1ccc(O)cc1)[C@@H](C)O)C(N)=O (H-YTGFL[Ava]NL[Aib]EKALKS(βGlc)L-NH2) | 1.4 | 3.8 | 12 | 0.371 | 0.36 | Time (Mus musculus [11]): 10 min; Time (Mus musculus [12]): 30 min
CC(C)C[C@H](NC(=O)[C@H](CO[C@@H]1O[C@H](CO)[C@@H](O)[C@H](O)[C@H]1O)NC(=O)[C@H](CCCCN)NC(=O)[C@H](CC(C)C)NC(=O)[C@H](C)NC(=O)[C@H](CCCCN)NC(=O)[C@H](CCC(=O)O)NC(=O)C(C)(C)NC(=O)[C@H](CC(C)C)NC(=O)[C@H](CC(N)=O)NC(=O)[C@@H]1CCCN1C(=O)[C@H](CC(C)C)NC(=O)[C@H](Cc1ccccc1)NC(=O)CNC(=O)[C@@H](NC(=O)[C@@H](N)Cc1ccc(O)cc1)[C@@H](C)O)C(N)=O | 2.6 | 3.6 | 2.3 | 0.739 | 0.36 | Time (Mus musculus [11]): 10 min; Time (Mus musculus [12]): 30 min
CC(C)C[C@H](NC(=O)[C@H](CO[C@@H]1O[C@H](CO)[C@@H](O[C@@H]2O[C@H](CO)[C@@H](O)[C@H](O)[C@H]2O)[C@H](O)[C@H]1O)NC(=O)[C@H](CCCCN)NC(=O)[C@H](CC(C)C)NC(=O)[C@H](C)NC(=O)[C@H](CCCCN)NC(=O)[C@H](CCC(=O)O)NC(=O)C(C)(C)NC(=O)[C@H](CC(C)C)NC(=O)[C@H](CC(N)=O)NC(=O)CCCNC(=O)[C@H](CC(C)C)NC(=O)[C@H](Cc1ccccc1)NC(=O)CNC(=O)[C@@H](NC(=O)[C@@H](N)Cc1ccc(O)cc1)[C@@H](C)O)C(N)=O (H-YTGFL[GABA]NL[Aib]EKALKS(X1)L-NH2) | 13 | 17 | 52 | 0.165 | 1.13 | Time (Mus musculus [13]): 180 min
CC(C)C[C@H](NC(=O)[C@H](CO[C@@H]1O[C@H](CO)[C@@H](O)[C@H](O)[C@H]1O)NC(=O)[C@H](CCCCN)NC(=O)[C@H](CC(C)C)NC(=O)[C@H](C)NC(=O)[C@H](CCCCN)NC(=O)[C@H](CCC(=O)O)NC(=O)C(C)(C)NC(=O)[C@H](CC(C)C)NC(=O)[C@H](CC(N)=O)NC(=O)CCCNC(=O)[C@H](CC(C)C)NC(=O)[C@H](Cc1ccccc1)NC(=O)CNC(=O)[C@@H](NC(=O)[C@@H](N)Cc1ccc(O)cc1)[C@@H](C)O)C(N)=O (H-YTGFL[GABA]NL[Aib]EKALKS(βGlc)L-NH2) | 4.3 | 4.2 | 11 | 0.046 | 0.31 | Time (Mus musculus [14]): 90 min; Time (Mus musculus [11]): 10 min; Time (Mus musculus [12]): 30 min
CC(C)C[C@H](NC(=O)[C@H](CO[C@@H]1O[C@H](CO)[C@@H](O)[C@H](O)[C@H]1O)NC(=O)[C@H](CCCCN)NC(=O)[C@H](CC(C)C)NC(=O)[C@H](C)NC(=O)[C@H](CC(N)=O)NC(=O)[C@H](CCC(=O)O)NC(=O)C(C)(C)NC(=O)[C@H](CC(C)C)NC(=O)[C@H](CC(N)=O)NC(=O)CNC(=O)CNC(=O)[C@H](Cc1ccccc1)N(C)C(=O)CNC(=O)[C@@H](C)NC(=O)[C@@H](N)Cc1ccc(O)cc1)C(N)=O | 1200 |  |  |  |  | Activity [1]: 0%; Activity [2]: 0%
